This note sets out measurements from ChEMBL document CHEMBL1130429 (J Med Chem, 1997).

Assay [1] has as its target Dopamine receptor D2 and D3 (Rattus norvegicus, UniProt P19020+P61169). Description: In vitro binding affinity for D2/D3 receptors in rat striatal homogenates by [125I]NCQ298 displacement.
In assay [2] the target is Sigma 2 receptor. Description: Sigma 2 binding assay was done rat liver membrane, by labeling the binding site with [3H]-DTG (DuPont-NEN) in the presence of […]-pentazocine (100 nM). In a few lines:
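P2 membranes from male Sprague-Dawley rat liver (35 µg protein) with 3 nM [3H]DTG plus 100 nM unlabelled (+)-pentazocine to mask σ1, 50 mM Tris-HCl pH 8.0, 120 min, 25 °C; GF/B filtration; nonspecific with 5 µM DTG. IC50 in triplicate from 5-10 concentrations, Ki via Cheng-Prusoff (Kd 17.9 nM), mean ± SEM.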

In assay [3] the target is T1, Sodium-dependent dopamine transporter (Rattus norvegicus, UniProt P23977). The assay can be described thus: Binding affinity for dopamine transporter was determined in rat striatal membrane. It is filed as cell membranes.
T1 sequence (P23977 whole entry): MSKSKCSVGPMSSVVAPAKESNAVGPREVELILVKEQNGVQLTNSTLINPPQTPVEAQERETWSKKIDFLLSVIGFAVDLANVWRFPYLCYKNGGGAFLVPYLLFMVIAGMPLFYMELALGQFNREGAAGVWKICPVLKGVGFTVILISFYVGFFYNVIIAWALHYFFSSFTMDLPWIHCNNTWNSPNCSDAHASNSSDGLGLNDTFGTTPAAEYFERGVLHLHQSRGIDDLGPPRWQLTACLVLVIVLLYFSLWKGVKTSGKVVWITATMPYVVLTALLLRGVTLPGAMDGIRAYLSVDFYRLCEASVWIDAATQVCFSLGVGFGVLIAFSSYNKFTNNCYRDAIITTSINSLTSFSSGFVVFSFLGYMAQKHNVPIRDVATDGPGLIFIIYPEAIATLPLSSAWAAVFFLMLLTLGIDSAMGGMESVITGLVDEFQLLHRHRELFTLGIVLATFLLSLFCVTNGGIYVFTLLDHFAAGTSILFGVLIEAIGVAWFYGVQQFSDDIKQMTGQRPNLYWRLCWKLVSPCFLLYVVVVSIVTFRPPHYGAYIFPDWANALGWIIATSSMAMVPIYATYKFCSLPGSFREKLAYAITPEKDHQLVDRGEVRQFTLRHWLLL
In assay [4] the target is Sigma 2 receptor. Description: Sigma 2 binding assay was done rat liver membrane, by labeling the binding site with [3H]DTG (DuPont-NEN) in the presence of […]-pentazocine (100 nM).
Assay [5] has as its target T1, Sodium-dependent dopamine transporter. The assay can be described thus: Binding affinity for dopamine transporter was determined in rat striatal membrane. It is filed as cell membranes, Striatum.
The target in assay [6] is T2, Sodium-dependent serotonin transporter (Rattus norvegicus, UniProt P31652). The assay can be described thus: Binding affinity for serotonin transporter was determined in rat cortical membrane. The format is cell membranes.
T2 sequence (P31652 whole entry): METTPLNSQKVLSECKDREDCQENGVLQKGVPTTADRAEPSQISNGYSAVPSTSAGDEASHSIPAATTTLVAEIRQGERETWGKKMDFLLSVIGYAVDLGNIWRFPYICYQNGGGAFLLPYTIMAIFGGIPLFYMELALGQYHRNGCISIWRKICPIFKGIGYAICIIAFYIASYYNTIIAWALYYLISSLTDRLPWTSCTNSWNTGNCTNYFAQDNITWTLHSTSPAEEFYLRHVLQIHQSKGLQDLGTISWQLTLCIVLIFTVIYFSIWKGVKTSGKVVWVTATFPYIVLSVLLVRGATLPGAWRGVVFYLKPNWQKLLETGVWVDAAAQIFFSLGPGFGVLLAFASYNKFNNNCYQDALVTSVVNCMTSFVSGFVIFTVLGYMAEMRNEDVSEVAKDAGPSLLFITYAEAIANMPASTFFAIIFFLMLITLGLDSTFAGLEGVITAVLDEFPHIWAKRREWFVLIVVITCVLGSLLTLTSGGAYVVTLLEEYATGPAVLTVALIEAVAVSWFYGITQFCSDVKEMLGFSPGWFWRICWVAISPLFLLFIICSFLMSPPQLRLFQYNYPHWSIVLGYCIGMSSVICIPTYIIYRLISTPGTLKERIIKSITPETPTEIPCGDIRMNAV
Assay [7] deals with T2, Sodium-dependent serotonin transporter. Description: Binding affinity for serotonin transporter was determined in rat cortical membrane. The format is cell membranes.

As to `O[C@@H](CN1CCC2(CCc3ccccc32)CC1)c1cccc(Br)c1`, the Ki (commonly a dissociation constant, usually derived from enzyme kinetics or from competition with a known ligand) in assay [1] was > 1000 nM; at Sigma 2 receptor [2], 12.7 nM.
For `OC(CN1C2CCC1CC(c1ccccc1)C2)c1c(Cl)cccc1Cl` (stereo unspecified), the Ki in assay [3] amounted to 42 nM; on Sigma 2 receptor [2], 15.9 nM.
With `OC(CN1C2CCC1CC(c1ccccc1)C2)c1ccccc1Br` (stereo unspecified), the values for the Ki (in assay [3]; at Sigma 2 receptor [2]) were 67.2 nM and 7.71 nM, respectively.
Consider `O[C@@H]1CCN(Cc2cccc(I)c2)C[C@H]1N1CCC2(CCc3ccccc32)CC1`, for which the values for the inhibitory constant (Ki) (in assay [1]; at Sigma 2 receptor [4]) were > 1000 nM and 224 nM, respectively.
Turning to `CN1CC2(CCN(CCCC(=O)c3ccc(F)cc3)CC2)c2ccccc21`, the results for the Ki (in assay [1]; at Sigma 2 receptor [2]) were 56.5 nM and 60.8 nM, respectively.
Consider `O[C@H]1Cc2ccccc2C[C@@H]1N1C2CCC1CC(c1ccccc1)C2` (stereo partly specified), for which the Ki in assay [1] was 3385 nM; in assay [5], 1070 nM; in assay [6] it was 1680 nM.
As for `CN1CC2(CCN([C@@H]3Cc4ccccc4C[C@H]3O)CC2)c2ccccc21`, the Ki in assay [1] is > 1000 nM.
Regarding `O[C@H](Cc1ccc(Br)cc1)CN1CCC2(CCc3ccccc32)CC1`, the Ki was > 1000 nM in assay [1] and 8.8 nM on Sigma 2 receptor [4].
`OC(CN1C2CCC1CC(c1ccccc1)C2)c1ccc(Cl)c(Cl)c1` (stereo unspecified): the Ki in assay [3] was found to be 23.6 nM; on Sigma 2 receptor [2], 18.8 nM.
Turning to `CN1CC2(CCN([C@@H]3CN(Cc4cccc(I)c4)CC[C@H]3O)CC2)c2ccccc21`, the Ki in assay [1] is > 1000 nM; at Sigma 2 receptor [4] it was 139 nM.
In the case of `CN1CC2(CCN([C@@H]3CCCC[C@H]3O)CC2)c2ccccc21`, the Ki was > 1000 nM in assay [1] and 357 nM at Sigma 2 receptor [2].
In the case of `OC(CN1C2CCC1CC(c1ccccc1)C2)c1ccc(Br)cc1` (stereo unspecified), the Ki in assay [1] is 5092 nM; in assay [3] it was 73.8 nM; at Sigma 2 receptor [2], 11.3 nM; in assay [7] it was 30.1 nM.
With `CN1CC2(CCN([C@@H]3CN(Cc4ccc(F)cc4)CC[C@H]3O)CC2)c2ccccc21`, the Ki in assay [1] was > 1000 nM.
The compound `OC(CCCN1C2CCC1CC(c1ccccc1)C2)c1ccc(F)cc1` (stereo unspecified) showed a Ki in assay [5] of 464 nM.
Take `OC(CN1C2CCC1CC(c1ccccc1)C2)c1cccc(Br)c1` (stereo unspecified): the Ki turned out to be 2658 nM in assay [1], 23.6 nM in assay [3], 9.87 nM at Sigma 2 receptor [2] and 27 nM in assay [7].
As for `O[C@@H]1CCCC[C@H]1N1CCC2(CCc3ccccc32)CC1`, the Ki is > 1000 nM in assay [1] and 30 nM at Sigma 2 receptor [4].
In the case of `CN1CC2(CCN(C[C@H](O)Cc3ccc(Br)cc3)CC2)c2ccccc21`, the Ki in assay [1] was > 1000 nM; on Sigma 2 receptor [4] it was 22.9 nM.
As to `O[C@@H]1Cc2ccccc2C[C@H]1N1CCC2(CCc3ccccc32)CC1`, the Ki in assay [1] was > 1000 nM.
Turning to `O=C(CCCN1CCC2(CCc3ccccc32)CC1)c1ccc(F)cc1`, the Ki on Sigma 2 receptor [4] amounted to 3.3 nM.
For `O=C(CCCN1C2CCC1CC(c1ccccc1)C2)c1ccc(F)cc1` (stereo unspecified), the Ki in assay [1] turned out to be 16.3 nM; in assay [3], 129 nM; on Sigma 2 receptor [2], 15.4 nM; in assay [7], 88.6 nM.
On to `CN1CC2(CCN(C[C@H](O)c3cccc(Br)c3)CC2)c2ccccc21`, for which the Ki in assay [1] was > 1000 nM; on Sigma 2 receptor [4], 99.2 nM.
The like results for `O[C@@H]1CCN(Cc2ccc(F)cc2)C[C@H]1N1CCC2(CCc3ccccc32)CC1` were, in that order, > 1000 nM and 67 nM.
Consider `O[C@H]1CCN(Cc2cccc(I)c2)C[C@@H]1N1C2CCC1CC(c1ccccc1)C2` (stereo partly specified), for which the Ki in assay [1] worked out at 1967 nM; in assay [3] it was 1070 nM; on Sigma 2 receptor [2], 275 nM; in assay [7], 4430 nM.
`O[C@H]1CCCC[C@@H]1N1C2CCC1CC(c1ccccc1)C2` (stereo partly specified): the Ki was > 38000 nM in assay [1], 2810 nM in assay [5], 3420 nM in assay [6] and 118 nM on Sigma 2 receptor [2].
For `OC(Cc1ccc(Br)cc1)CN1C2CCC1CC(c1ccccc1)C2` (stereo unspecified), the Ki is 1490 nM in assay [1], 306 nM in assay [5], 234 nM in assay [6] and 4.95 nM on Sigma 2 receptor [2].
Take `O=C(CN1C2CCC1CC(c1ccccc1)C2)c1ccc(F)cc1` (stereo unspecified): the Ki is 222 nM in assay [3] and 73.3 nM on Sigma 2 receptor [2].
In the case of `O[C@H]1CCN(Cc2ccc(F)cc2)C[C@@H]1N1C2CCC1CC(c1ccccc1)C2` (stereo partly specified), the Ki was 8795 nM in assay [1], 4180 nM in assay [3], 260 nM at Sigma 2 receptor [2] and 9200 nM in assay [7].
Turning to `OC(CN1C2CCC1CC(c1ccccc1)C2)c1ccccc1` (stereo unspecified), the results for the inhibition constant Ki (in assay [5]; at Sigma 2 receptor [2]) were 41.5 nM and 32.7 nM, respectively.
